High-throughput results: PubChem BioAssay, several laboratories
RAM inhibit: blocks the yeast RAM network. S. cerevisiae dse1pr::URA3 reporter, 5-FOA growth OD615, 2 d; analog-sensitive cbk1-as2 kinase mutant strain. inhibition, % at 50 µM. hit rate 1.8% among 190,000. AID 868;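 active = inhibition above a set limit, 3 SD over mean compound inhibition, cut at about 8.4% in these data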;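 also: inhibition rescues growth on 5-FOA so higher OD means more RAM inhibition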
Hck-Nef inh: inhibitors of human Hck kinase activated by Nef; P08631; Recombinant Hck-YEEI plus Nef, Z-Lyte FRET kinase assay; inhibition, % at 20 µM; hit rate 0.68% among 220,000;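 active = Hck-Nef kinase inhibition above about 50%, limit read from the data; inactive = inhibition below that limit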
NCF1 inh: p47phox (human) inhibition; inhibition, % at 24.7 µM; AID 1274; p47phox/p22phox peptide binding, fluorescence polarization, 2 h; hit rate 0.53% among 220,000;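 active = inhibition above about 30%, limit read from the data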
Target sequence (P14598 whole entry, looked up): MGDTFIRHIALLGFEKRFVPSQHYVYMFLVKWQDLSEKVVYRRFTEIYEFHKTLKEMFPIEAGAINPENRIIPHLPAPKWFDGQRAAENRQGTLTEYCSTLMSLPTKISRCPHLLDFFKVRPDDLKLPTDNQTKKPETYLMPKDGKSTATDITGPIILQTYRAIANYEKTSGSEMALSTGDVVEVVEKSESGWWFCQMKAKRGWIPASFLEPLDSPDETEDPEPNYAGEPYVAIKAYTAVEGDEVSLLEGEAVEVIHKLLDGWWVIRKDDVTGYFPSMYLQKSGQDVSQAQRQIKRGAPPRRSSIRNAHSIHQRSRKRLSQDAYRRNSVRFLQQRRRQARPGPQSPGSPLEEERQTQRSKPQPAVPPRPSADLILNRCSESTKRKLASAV
Arbovirus inh: blocks arbovirus infection; arbovirus infection cell-based antiviral screen; inhibition, % at 10 µM; hit rate 0.37% among 200,000; AID 1251; in the data active = inhibition above about 30%
Calb biofilm kill: mixtures killing C. albicans biofilm | C. albicans biofilm persisters + clotrimazole, fluorescence viability; primary screen in compound mixtures of four per well | inhibition, % at 7.6 µM | hit rate 0.02% among 120,000;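 active = inhibition above 30.3% in the primary screen of four-compound pools, then above 30% when the compound was retested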;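 also: compounds exposed to preformed 24 h biofilms for 48 h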
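Probe or stimulus – Clotrimazole 50 µg/mL co-treatment · System – C. albicans biofilms · Schedule – 24 h biofilm formation, then 48 h compound exposure, 37 °C · Evaluation – percent inhibition of biofilm viability · Technique – 2-h Alamar Blue fluorescence, 535/590 nm excitation/emission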
WT yeast gro inh: growth inhibition of WT yeast, mitochondrial fusion screen | hit rate 2.1% among 190,000 | inhibition, % at 10 µM | mitochondrial fusion phenotypic screen, WT strain; in the data active = inhibition above about 58%; tested in S. cerevisiae
Large screens that a line does not name were inactive. A selection: hits, their analogues and other compounds. The true share with any hit is near 4.6%.

CC(=O)Nc1cccc(C(=O)OCC(=O)NCc2ccc(F)cc2)c1	none
O=C(O)CCC(=O)Nc1cccc(-c2csc(-c3ccccc3)n2)c1	none
COc1ccc(N2CCN(C(=S)Nc3cccc(C)c3C)CC2)cc1	RAM inhibit 10 (no result: Calb biofilm kill)
O=C(NC(Cc1c[nH]c2ccccc12)C(=O)Nc1ccc(F)c([N+](=O)[O-])c1)c1cccs1 (stereo not given)	none
Cc1ccc(SC(C)c2nc(-c3cccnc3)no2)cc1 (stereo not given)	none (no result: Calb biofilm kill)
Cc1ccc(NC(=O)COC(=O)c2ccc(OCc3c(C)noc3C)cc2)cc1S(=O)(=O)N1CCOCC1	RAM inhibit 11
COC(=O)COc1ccc(S(=O)(=O)Nc2cc([N+](=O)[O-])ccc2C)cc1	none
CCNC(=S)N/N=C(\C)c1ccc2ccccc2c1OC(F)F	WT yeast gro inh 73
CCCC(=O)OCC(=O)NCc1ccc(Cl)cc1	none
CN1/C(=C\C=C(/C#N)C(=O)Nc2ccccc2F)C(C)(C)c2ccccc21	none
COc1ccc(NCC(=O)Nc2ccc(C#N)cc2)cc1Cl	none (no result: Calb biofilm kill)
CCc1ccc(NC(=O)N(CCN2CCOCC2)Cc2ccc3c(c2)CCCN3CC)cc1	NCF1 inh 43.0 (no result: Calb biofilm kill)
CC1CCCN(c2ccc([N+](=O)[O-])cc2C(=O)c2ccccc2)C1 (stereo not given)	RAM inhibit 9.6
Cc1ccc(C)c(N2CCN(C(=O)C3CCCCN3S(=O)(=O)c3ccc(F)cc3)CC2)c1 (stereo not given)	WT yeast gro inh 64 (no result: Calb biofilm kill)
CN1C(=O)C2C(c3ccc(N(C)C)cc3)NN(Cc3ccccc3)C2C1=O (stereo not given)	none
C=CCN1C(=O)/C(=C/c2cccs2)S/C1=N\S(=O)(=O)c1ccc(F)cc1	RAM inhibit 11
Cc1ccc(S(=O)(=O)/N=C2/C=C(Sc3ncn[nH]3)C(=O)c3ccccc32)cc1	NCF1 inh 53
OC(COc1ccccc1)Cn1c2ccccc2c2ccccc21 (stereo not given)	WT yeast gro inh 80
CC(C)c1ccc(-c2csc(NC(=O)c3cccs3)c2C(=O)O)cc1	Arbovirus inh 41
O=[N+]([O-])c1ccccc1NCCNS(=O)(=O)c1ccc(Cl)cc1	none
Cc1nc2sc(C(N)=O)c(N)c2c2c1CCCC2	none (no result: RAM inhibit, Arbovirus inh, WT yeast gro inh)
O=C(N/N=C\c1ccc(OC(=O)c2cccs2)cc1)c1ccc(Cl)cc1	none
CC1(c2ccc([N+](=O)[O-])c(CS(=O)(=O)c3ccccc3)c2)OCCO1	none
Cn1c(CCCOc2ccc(Cl)cc2Cl)nnc1SCC(=O)Nc1cccc(F)c1	none
COc1cccc(C2C3=C(CCCC3=O)NC3=C2C(=O)c2ccccc23)c1 (stereo not given)	none
COc1ccc(Cl)cc1NC(=O)C/C(C)=N/NC(=O)Cc1ccccc1	none
CCOC(=O)C(C(=O)OCC)N(C#N)c1nc(N(C)C)nc(N(C)C)n1	none
O=C1CCN(c2ccc([N+](=O)[O-])cc2F)CC1	none
CN(C[C@H](c1ccccc1)N(C[C@H](Cc1ccccc1)N(CCc1ccccc1)N=O)N=O)N=O	none
C=CCc1cccc(CNc2nc3ccccc3n2CC)c1O	none (no result: Calb biofilm kill)
O=S(=O)(Nc1ccc2c(c1)oc1ccccc12)N1CCCC1	none (no result: Calb biofilm kill)
O=c1oc2c3c4c(cc2c(C(F)(F)F)c1CCN1CCOCC1)CCCN4CCC3	none (no result: Calb biofilm kill)
COC(=O)CP(=O)(c1ccccc1)c1ccccc1	WT yeast gro inh 69 (no result: Calb biofilm kill)
O=[N+]([O-])c1cc(Cl)ccc1N1CCCCC1	none
O=C(NCCSCc1ccccc1)c1ccc(F)cc1	none
CCCN(CCC)CCCNC(=O)c1nn(-c2cccc(OC)c2)c(=O)c2ccccc12	none
Cn1nc(CC(=O)N2CCN(c3ccccc3)CC2)c2ccccc2c1=O	none (no result: Calb biofilm kill)
COc1cccc(-n2c(=O)[nH]cc(C(=O)Nc3ccc4c(c3)OCCO4)c2=O)c1	RAM inhibit 8.8 (no result: Calb biofilm kill)
COc1ccc(CCN2C(=O)N(c3ccc(OC)cc3)C(=O)C2CC(=O)Nc2ccccc2)cc1 (stereo not given)	RAM inhibit 9.1
C[n+]1cc[nH]c1SCC(=O)c1ccccc1	none (no result: Calb biofilm kill)
Cc1cc2ccccc2n1CCNC(=O)C(C)Oc1ccccc1 (stereo not given)	RAM inhibit 8.7 (no result: Calb biofilm kill)
Cc1cc(N2CCCCC2)nc(-c2ccc(Br)cc2)n1	WT yeast gro inh 66
Cn1c(=O)c(C(=O)CSc2nncs2)c(N)n(Cc2ccccc2)c1=O	none (no result: Calb biofilm kill)
O=C(/C=C/c1cn(-c2ccccc2)nc1-c1ccccc1)Nc1ccc(C(=O)O)cc1	RAM inhibit 8.9
C/C(=N\NC(=O)c1ccc(Cl)cc1)c1cccs1	NCF1 inh 38
COC(=O)C1=C(C)N(C)C(C)=C(C(=O)OC)C1c1ccc(F)c(Br)c1	none (no result: Calb biofilm kill)
COc1ccc(NC(=O)c2oc3ccccc3c2NC(=O)COc2ccccc2OC)c(OC)c1	WT yeast gro inh 64 (no result: Calb biofilm kill)
COc1ccc(C(=O)Cc2nnc(C)s2)cc1	none
CCOC(=O)c1sc(=S)n(-c2ccccc2)c1SC	none (no result: Calb biofilm kill)
O=[N+]([O-])c1cc(Cl)ccc1N1CCN(c2ccccc2O)CC1	WT yeast gro inh 75.4
N#Cc1ccccc1Sc1ccccc1C(=O)Nc1ccc(Br)cc1	WT yeast gro inh 77 (no result: Calb biofilm kill)
CCOC(=O)c1cc(-c2ccc3c(c2)OCCO3)nc2c1c(C)nn2CCC#N	RAM inhibit 9.0 (no result: NCF1 inh, Calb biofilm kill)
CCCCCC#CCC#CCC#CCC#CCCCC(=O)O	Hck-Nef inh 76
O=C(/C=C/c1ccccc1[N+](=O)[O-])N1CCN(c2ccccc2F)CC1	RAM inhibit 8.5
Cc1cc(C)cc(OCC(=O)OCC(=O)c2ccc3c(c2)NC(=O)CO3)c1	WT yeast gro inh 70 (no result: Calb biofilm kill)
O=C(c1ccccn1)c1cc2ccccc2n1S(=O)(=O)c1ccccc1	none
COn1c(-c2ccc(Cl)cc2)nc2ccc(Cl)cc21	RAM inhibit 10.8 (no result: Calb biofilm kill)
O=C(COc1ccc(Br)cc1Cl)NC1CCCCC1	RAM inhibit 8.9
O=C(O)C1CCC(=O)N(C2CCCCC2)C1c1ccccc1 (stereo not given)	none (no result: Calb biofilm kill)
Cc1[nH]n(-c2ncc(-c3ccc(Cl)cc3)s2)c(=O)c1C(c1ccc(Cl)cc1)C(C#N)C#N (stereo not given)	RAM inhibit 8.6
CCO[C@@H]1OC(C(=O)NCc2nc3ccccc3[nH]2)=C[C@H](C)[C@H]1CCCO	NCF1 inh 45
NC(=O)c1c(NC(=O)c2cccs2)sc2c1CCCCCC2	none (no result: Calb biofilm kill)
Cc1noc(C)c1NC(=O)NC(c1ccccc1)c1ccccc1	none (no result: RAM inhibit, Arbovirus inh, WT yeast gro inh)
COc1ccc(/C=C2\SC(N3CCc4ccccc4C3)=NC2=O)cc1	WT yeast gro inh 62.3
